# Test results reported in ChEMBL document CHEMBL3616442, “Unconventional Knoevenagel-type indoles: Synthesis and cell-based studies for the identification of pro-apoptotic agents” (Eur J Med Chem, 2015).
# Calls of active or inactive are those of the source. The rule behind the calls is not given here.
# Key:
# MT4 = experiment: Antiproliferative activity against human MT4 cells after 96 hrs by MTT assay; type: functional, cell-based; details: MT4, 96 h
# In short: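 Exponentially growing MT-4 cells (CD4+ human T-cells carrying integrated HTLV-1 genome), seeded at 1×10^5 cells/mL in RPMI-1640 with 10% FCS and antibiotics. Serial dilutions of compound (DMSO stock 100 mM, diluted in medium), 37 °C, 5% CO₂, 96 h. Viability read by MTT. 50% inhibition versus untreated controls by linear regression. Mean ± SD of three independent determinations.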
# CCRF-CEM [1] = experiment: Growth inhibition of human CCRF-CEM cells after 48 hrs by sulforhodamine B assay; type: functional
# In short: (§1)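 NCI 60-cell-line screen. Compounds tested at five 10-fold dilutions from 10^-4 to 10^-8 M. Cells exposed for the last 48 h of a 72 h incubation, growth estimated by sulforhodamine B protein assay. GI50 is the concentration giving 50% growth inhibition. Values beyond the tested range are expressed as greater or lesser than the extreme concentration.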
# HL-60(TB) = experiment: Growth inhibition of human HL-60(TB) cells after 48 hrs by sulforhodamine B assay; type: functional; details: HL-60, 48 h
# In short: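 NCI 60-cell-line screen, HL-60(TB) included. Compound given at five 10-fold dilutions from 10^-4 to 10^-8 M. Cells exposed for the last 48 h of a 72 h incubation. Growth or viability estimated by sulforhodamine B protein assay. GI50 is the concentration giving 50% growth inhibition. Values outside the tested range are reported as greater or less than the highest or lowest concentration.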
# NCI-H23 = experiment: Growth inhibition of human NCI-H23 cells after 48 hrs by sulforhodamine B assay; type: functional; details: NCI-H23, 48 h; in short: as §1
# HCT-116 = experiment: Growth inhibition of human HCT116 cells after 48 hrs by sulforhodamine B assay; type: functional; details: HCT-116, 48 h; in short: as §1
# HCT-15 = experiment: Growth inhibition of human HCT15 cells after 48 hrs by sulforhodamine B assay; type: functional; details: HCT-15, 48 h; in short: as §1
# KM12 = experiment: Growth inhibition of human KM12 cells after 48 hrs by sulforhodamine B assay; type: functional; details: KM12, 48 h; in short: as §1
# SW-620 = experiment: Growth inhibition of human SW620 cells after 48 hrs by sulforhodamine B assay; type: functional; details: SW-620, 48 h
# U-251 = experiment: Growth inhibition of human U251 cells after 48 hrs by sulforhodamine B assay; type: functional; details: U-251, 48 h
# MDA-MB-435 = experiment: Growth inhibition of human MDA-MB-435 cells after 48 hrs by sulforhodamine B assay; type: functional; details: MDA-MB-435, 48 h; in short: as §1
# OVCAR-4 = experiment: Growth inhibition of human OVCAR4 cells after 48 hrs by sulforhodamine B assay; type: functional; details: OVCAR-4, 48 h; in short: as §1
# SK-OV-3 = experiment: Growth inhibition of human SKOV3 cells after 48 hrs by sulforhodamine B assay; type: functional; details: SK-OV-3, 48 h
# ACHN = experiment: Growth inhibition of human ACHN cells after 48 hrs by sulforhodamine B assay; type: functional; in short: as §1
# SN12C = experiment: Growth inhibition of human SN12C cells after 48 hrs by sulforhodamine B assay; type: functional
# MDA-MB-231 = experiment: Growth inhibition of human MDA-MB-231 cells after 48 hrs by sulforhodamine B assay; type: functional; details: MDA-MB-231, 48 h; in short: as §1
# HL-60 [2] = experiment: Antiproliferative activity against human HL60 cells after 3 days incubation by alamar blue method; type: functional; details: for GI50: HL-60, 72 h
# In short: (§2)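 HL-60 and K562 grown in RPMI 1640, MCF-7 in DMEM, each with 10% FCS, penicillin G and streptomycin. Seeded at 4x10⁴ (HL-60, K562) or 2x10⁴ (MCF-7) cells per well with serial compound dilutions, incubated 3 days at 37 °C. Alamar blue added for 3 h at 37 °C in the dark, fluorescence read at ex 544/em 590 nm. IC50 versus untreated controls by linear regression.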
# K562 [3] = experiment: Antiproliferative activity against human K562 cells after 3 days incubation by alamar blue method; type: functional; details: for GI50: K562, 72 h; in short: as §2
# MCF7 [4] = experiment: Antiproliferative activity against human MCF7 cells after 3 days incubation by alamar blue method; type: functional; details: for GI50: MCF7, 72 h; in short: as §2
# HL-60 [5] = experiment: Induction of apoptosis in human HL60 cells by propidium iodide staining based flow cytometric analysis; type: functional
# In short: (§3)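 After treatment, cells harvested, fixed in ice-cold 70% ethanol at 4 °C, stained 30 min at 37 °C in the dark with 100 µg/mL propidium iodide plus 10 µg/mL RNase A; 10,000 gated cells analysed at 488 nm with debris excluded; apoptosis followed over time; mean ± S.E.M. of three independent experiments run in triplicate.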
# K562 [6] = experiment: Induction of apoptosis in human K562 cells by propidium iodide staining based flow cytometric analysis; type: functional; in short: as §3
# MCF7 [7] = experiment: Induction of apoptosis in human MCF7 cells by propidium iodide staining based flow cytometric analysis; type: functional; details: TDE = time-dependent effect; in short: as §3
# CCRF-CEM [8] = experiment: Cytotoxicity against human CCRF-CEM cells after 96 hrs by MTT assay; type: functional, cell-based
# In short: (§4)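 ATCC cell lines, mycoplasma-free by Hoechst staining. Haematological lines in RPMI-1640, solid-tumour and normal fibroblast lines in their own media, all with 10% FCS and antibiotics, at 37 °C in 5% CO₂. Compounds added as serial dilutions from a 100 mM DMSO stock diluted in medium. Viability by MTT after 96 h at 37 °C. Mean ± SD of three independent determinations.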
# WIL2-NS = experiment: Cytotoxicity against human WIL2-NS cells after 96 hrs by MTT assay; type: functional, cell-based; in short: as §4
# CCRF-SB = experiment: Cytotoxicity against human CCRF-SB cells after 96 hrs by MTT assay; type: functional, cell-based; in short: as §4
# MRC5 = experiment: Cytotoxicity against human MRC5 cells after 96 hrs by MTT assay; type: cell-based; details: MRC5, 96 h; in short: as §4
# [9] = Cytotoxicity against human CRL7065 cells after 96 hrs by MTT assay; type: cell-based; details: CRL-7065, 96 h; in short: as §4
# SK-MEL-28 = experiment: Cytotoxicity against human SK-MEL-28 cells after 96 hrs by MTT assay; type: functional, cell-based; details: SK-MEL-28, 96 h; in short: as §4
# [10] = Cytotoxicity against human SKMES1 cells after 96 hrs by MTT assay; type: functional, cell-based; details: SK-MES-1, 96 h; in short: as §4
# DU-145 = experiment: Cytotoxicity against human DU145 cells after 96 hrs by MTT assay; type: functional, cell-based; details: DU-145, 96 h; in short: as §4
# HepG2 = experiment: Cytotoxicity against human HepG2 cells after 96 hrs by MTT assay; type: functional, cell-based; details: HepG2, 96 h; in short: as §4
# MCF7 [11] = experiment: Cytotoxicity against human MCF7 cells after 96 hrs by MTT assay; type: functional, cell-based; details: MCF7, 96 h; in short: as §4
# Tubulin (Homo sapiens) = Tubulin (Homo sapiens) (UniProt P68371+Q9H4B7+P0DPH7+P68366+Q13509+Q71U36+P04350+Q3ZCM7+P07437+P68363+Q9BQE3+Q6PEY2+Q13885+Q9BVA1+Q9BUF5); experiment: Induction of Tubulin depolymerization in human MCF7 cells by immunofluorescence analysis; type: cell-based
# In short: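 MCF-7 cells grown and treated on chamber slides, fixed in ice-cold 100% methanol, washed in PBS with 0.1% Triton X-100, blocked 30 min in 5% BSA, then mouse anti-tubulin for 1 h and Alexa 488 secondary for 1 h; DNA counterstained with 0.2 μg/mL propidium iodide for 2 min. Paclitaxel and PBOX-15 served as tubulin controls.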
SMILES,EC50 (MT4),GI50 (CCRF-CEM [1]),GI50 (HL-60(TB)),GI50 (NCI-H23),GI50 (HCT-116),GI50 (HCT-15),GI50 (KM12),GI50 (SW-620),GI50 (U-251),GI50 (MDA-MB-435),GI50 (OVCAR-4),GI50 (SK-OV-3),GI50 (ACHN),GI50 (SN12C),GI50 (MDA-MB-231),Activity (HL-60 [2]),GI50 (HL-60 [2]),Activity (K562 [3]),GI50 (K562 [3]),Activity (MCF7 [4]),also measured
CC(=O)/C(=C\c1c(-c2ccccc2)[nH]c2ccccc12)S(C)(=O)=O,500 nM,4700 nM,2600 nM,4000 nM,2900 nM,2000 nM,2100 nM,2100 nM,2900 nM,415 nM,3800 nM,4400 nM,5800 nM,6900 nM,5500 nM,Dose-dependent effect,2570 nM,Dose-dependent effect,7710 nM,Dose-dependent effect,GI50 (MCF7 [4]): > 10000 nM; Activity (HL-60 [5]; TDE = time-dependent effect): tde; Activity (K562 [6]; TDE = time-dependent effect): tde; Activity (MCF7 [7]): tde
COc1ccc(-c2[nH]c3ccc(OC)cc3c2/C=C(\C#N)S(=O)(=O)c2ccccc2)cc1,200 nM,1300 nM,899 nM,946 nM,539 nM,632 nM,654 nM,540 nM,563 nM,276 nM,2100 nM,901 nM,1800 nM,2300 nM,1400 nM,,,,,,EC50 (CCRF-CEM [8]): 300 nM; EC50 (WIL2-NS): 500 nM; EC50 (CCRF-SB): 300 nM; EC50 (MRC5): 22000 nM; EC50 [9]: > 100000 nM; EC50 (SK-MEL-28): > 100000 nM; EC50 [10]: > 100000 nM; EC50 (DU-145): 3000 nM; EC50 (HepG2): 6400 nM; EC50 (MCF7 [11]): 40000 nM
COc1ccc(-c2[nH]c3ccccc3c2/C=C(\C#N)S(=O)(=O)c2ccccc2)cc1,200 nM,1300 nM,294 nM,932 nM,399 nM,554 nM,374 nM,506 nM,473 nM,203 nM,578 nM,528 nM,1900 nM,1500 nM,649 nM,Dose-dependent effect,660 nM,Dose-dependent effect,5280 nM,Dose-dependent effect,EC50 (CCRF-CEM [8]): 300 nM; EC50 (WIL2-NS): 400 nM; EC50 (CCRF-SB): 300 nM; EC50 (MRC5): 73000 nM; EC50 [9]: > 100000 nM; EC50 (SK-MEL-28): > 100000 nM; EC50 [10]: 43000 nM; EC50 (DU-145): 2000 nM; EC50 (HepG2): 11000 nM; EC50 (MCF7 [11]): > 100000 nM; GI50 (MCF7 [4]): 5600 nM; Activity (HL-60 [5]): 65.5%; Activity (HL-60 [5]; TDE = time-dependent effect): tde; Activity (K562 [6]; TDE = time-dependent effect): tde; Activity (MCF7 [7]): tde; Activity (Tubulin (Homo sapiens)): Active
COc1ccc(-c2[nH]c3ccccc3c2C=C(C#N)C#N)cc1,300 nM,352 nM,271 nM,600 nM,411 nM,593 nM,374 nM,440 nM,483 nM,128 nM,798 nM,445 nM,2300 nM,1200 nM,562 nM,Dose-dependent effect,1080 nM,Dose-dependent effect,4780 nM,Dose-dependent effect,GI50 (MCF7 [4]): > 10000 nM; Activity (HL-60 [5]; TDE = time-dependent effect): tde; Activity (K562 [6]): 44.4%; Activity (K562 [6]; TDE = time-dependent effect): tde; Activity (MCF7 [7]): tde
COc1ccc2[nH]c(-c3ccccc3)c(/C=C(\C#N)S(=O)(=O)c3ccccc3)c2c1,1300 nM,6500 nM,2400 nM,8000 nM,3700 nM,4000 nM,3000 nM,4000 nM,4600 nM,1100 nM,8300 nM,7100 nM,12900 nM,7800 nM,7500 nM,,,,,,EC50 (CCRF-CEM [8]): 1500 nM; EC50 (WIL2-NS): 2800 nM; EC50 (CCRF-SB): 1900 nM; EC50 (MRC5): 14000 nM; EC50 [9]: 11000 nM; EC50 (SK-MEL-28): 10000 nM; EC50 [10]: 12000 nM; EC50 (DU-145): 10000 nM; EC50 (HepG2): 9600 nM; EC50 (MCF7 [11]): 12000 nM
